Assay results published in PMC6690763 (Bioorganic & medicinal chemistry letters, 2019).
Each block holds one compound with its values, some of them ahead of it.

Columns and labels:
[1] = system: latent EBV in MutuI cells; conditions: typical; cited from earlier work
plasma stability, mouse = assay type: in vitro ADME
plasma stability, human = assay type: in vitro ADME
[2] = system: latent EBV in MutuI cells; assay: EBV lytic reactivation, MutuI cell based assay; set-up: species or system Epstein-Barr virus; conditions: for potency in EBV reactivation relative to 12: analogs of 12
[3] = liver microsomal stability, mouse; assay type: in vitro ADME; conditions: microsomes
[4] = liver microsomal stability, human; assay type: in vitro ADME; conditions: microsomes
EBV-positive cells = conditions: combination with Ganciclovir; cited from earlier work
[5] = solubility on formulation; assay type: physicochemical; conditions: for solubility when formulated: 10% DMSO/ 10% solutol/ 80% PBS formulation mixture; for water solubility (ease of formulation): PEG moiety instead of methoxy in the B ring
[6] = system: latent EBV in SNU719 gastric carcinoma tumors; assay: SNU719 gastric carcinoma xenograft, BZLF1 immunoblot of tumors; assay type: in vivo; conditions: NSG mice, 30 mg/kg i.p. once per day, 4 days
In short: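 SNU719 gastric carcinoma cells (1×10^7) injected subcutaneously into left and right flanks of NSG mice (both sexes, 8-10 weeks old). From 28 days post-injection, test compound given i.p. at 30 mg/kg once daily; controls were vehicle (5% DMSO/5% Solutol) and PBS. Tumors collected after 4 days of treatment and homogenized. Immunoblot for lytic BZLF1 (Z), with β-actin as loading control.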

latent EBV = assay: cell based reactivation, Western blot analysis; set-up: species or system Epstein-Barr virus; conditions: compared with methoxy substituted counterparts; data not shown

Structure (SMILES): CCCC(=O)[O-].[Na+] [NaB, sodium butyrate]
concentration required to trigger the latent to lytic switch [1]: millimolar concentrations

Plasma Stability Mouse (plasma stability, mouse): >6 h | Plasma Stability Human (plasma stability, human): >6 h
Structure (SMILES): COc1ccc(C2c3[nH]c4ccc(Cl)cc4c3CCN2C(=O)c2cccc(OC)c2)cc1 (stereo not drawn) [Compound 12]

Structure (SMILES): CCCCCCCCCCCCCC(=O)O[C@@H]1[C@@H](C)[C@@]2(O)[C@@H](C=C(CO)C[C@]3(O)C(=O)C(C)=C[C@@H]23)[C@@H]2C(C)(C)[C@]12OC(C)=O [TPA, 12-O-tetradecanoylphorbol-13-acetate]
concentration required to trigger the latent to lytic switch [1]: millimolar concentrations

Structure (SMILES): COC(=O)c1ccccc1NC(=O)N1CCc2c([nH]c3ccc(Cl)cc23)C1c1ccc(OC)cc1 (stereo not drawn) [Compound C60]
EC50 ([2]; human gammaherpesvirus 4, MUTU-I, read-out: potency in cells): 150 to 200 nM | Plasma Stability Mouse (plasma stability, mouse): >6 h | Plasma Stability Human (plasma stability, human): >6 h | Liver Microsomal Stability Mouse CLint [3]: < 0.5 | Liver Microsomal Stability Human CLint [4]: 0.93 | synergy with GCV in killing EBV-positive cells (EBV-positive cells): functions synergistically with Ganciclovir (GCV) to selectively kill EBV-positive cells

Structure (SMILES): O=C(c1cccc(CN2CCOCC2)c1)N1CCc2c([nH]c3ccc(Cl)cc23)C1c1ccc(Cl)cc1 (stereo not drawn) [Compound 19]
potency in EBV reactivation relative to 12 [2]: maintained potency | solubility when formulated [5]: more soluble

Structure (SMILES): COc1cccc(C(=O)N2CCc3c([nH]c4ccc(Cl)cc34)C2c2ccc(O)cc2)c1 (stereo not drawn) [Compound 20]
potency in EBV reactivation relative to 12 [2]: maintained potency | solubility when formulated [5]: more soluble | EBV reactivation in tumors (presence of lytic protein BZLF1) [6]: modestly reactivates EBV

Structure (SMILES): COCCOCCOCCOc1ccc(C2c3[nH]c4ccc(Cl)cc4c3CCN2C(=O)Nc2ccccc2Cl)cc1 (stereo not drawn) [Compound 22]
water solubility (ease of formulation) [5]: significantly improved water solubility | activity by Western blot analysis (latent EBV): comparable activity to their methoxy substituted counterparts

Structure (SMILES): COCCOCCOCCOc1ccc(C2c3[nH]c4ccc(Cl)cc4c3CCN2C(=O)Nc2ccccc2C(=O)OC)cc1 (stereo not drawn) [Compound 21]
water solubility (ease of formulation) [5]: significantly improved water solubility | activity by Western blot analysis (latent EBV): comparable activity to their methoxy substituted counterparts

Structure (SMILES): COc1ccc(C2c3[nH]c4ccc(Cl)cc4c3CCN2C(=O)c2cccc(CN3CCOCC3)c2)cc1 (stereo not drawn) [Compound 18]
potency in EBV reactivation relative to 12 [2]: maintained potency | solubility when formulated [5]: more soluble
